Here are results for three compounds from ChEMBL document CHEMBL4725354 (J Med Chem, 2020).

Each structure is given as a SMILES string.

The test system of data set [1] is MDCK-II. Nature of the data set: Cytotoxicity against MDCK2 cells assessed as reduction in cell viability at 10 uM after 72 hrs by MTT assay. The following applies: dog. In kind it is cell-based, Canis lupus familiaris. The method in brief: (§1)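 Single-concentration screen at 10 µM in MDCK II BCRP and parental MDCK II cells. MTT assay, 72 h at 37 °C, 5% CO2. Viability referenced to culture medium (100%) and 10% DMSO (0%). Mean ± SEM of at least three independent experiments with duplicates.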

In data set [2] the test system is ABCG2. Briefly: Therapeutic ratio of GI50 for Growth inhibition of MDCK2 cells over expressing human ABCG2 to IC50 for inhibition of human ABCG2 expressed in MDCK2 cells co-expressing GFP preincubated for 30 mins followed by Hoechst 33342 addition and measured every 60 sec for 120 mins by fluorescence assay. The format is toxicity, cell-based. The following applies: dog, MDCK2 cells overexpressing human ABCG2, probe Hoechst 33342; read-out: TI.

Data set [3] concerns the target T1, ATP-dependent translocase ABCB1 (Homo sapiens, UniProt P08183). Nature of the data set: Inhibition of human ABCB1-mediated multidrug resistance in human A2780/ADR cells assessed as potentiation of doxorubicin-induced cytotoxicity by measuring half maximal reversal concentration after 72 hrs by MTT assay. The format is cell-based.
Data set [4] deals with T2, ABCG2 (Homo sapiens, UniProt Q9UNQ0).
T2 sequence (Q9UNQ0 whole entry): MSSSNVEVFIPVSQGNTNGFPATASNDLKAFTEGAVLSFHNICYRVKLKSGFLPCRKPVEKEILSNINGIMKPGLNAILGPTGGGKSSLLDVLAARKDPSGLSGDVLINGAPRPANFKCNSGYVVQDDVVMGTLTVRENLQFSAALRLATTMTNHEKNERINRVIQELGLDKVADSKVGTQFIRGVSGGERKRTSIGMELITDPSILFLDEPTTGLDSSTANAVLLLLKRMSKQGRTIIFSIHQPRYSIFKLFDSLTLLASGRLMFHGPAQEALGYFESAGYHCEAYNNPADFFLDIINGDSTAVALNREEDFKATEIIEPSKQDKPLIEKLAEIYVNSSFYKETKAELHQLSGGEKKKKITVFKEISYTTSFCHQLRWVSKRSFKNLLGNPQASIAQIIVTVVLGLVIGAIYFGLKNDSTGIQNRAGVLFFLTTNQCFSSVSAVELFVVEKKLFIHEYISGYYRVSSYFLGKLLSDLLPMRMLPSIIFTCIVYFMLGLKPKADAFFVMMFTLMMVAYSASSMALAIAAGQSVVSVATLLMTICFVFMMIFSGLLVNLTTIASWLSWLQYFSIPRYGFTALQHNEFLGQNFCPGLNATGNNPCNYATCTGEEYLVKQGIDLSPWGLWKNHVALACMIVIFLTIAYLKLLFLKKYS
Briefly: Inhibition of human ABCG2 expressed in MDCK2 cells co-expressing GFP preincubated for 15 mins followed by pheophorbideA addition and measured after 2 hrs by flow cytometric analysis relative to control. The format is cell-based, MDCK-II. The following applies: probe pheophorbide A, read-out: Imax. (Flow cytometry measures light scatter and fluorescence of single cells or particles in a stream.)

Data set [5] addresses T3, Broad substrate specificity ATP-binding cassette transporter ABCG2 (Homo sapiens, UniProt Q9UNQ0).
T3 sequence (Q9UNQ0 whole entry): T2 sequence (Q9UNQ0 whole entry)
Nature of the data set: Inhibition of human ABCG2 expressed in MDCK2 cells co-expressing GFP preincubated for 30 mins followed by Hoechst 33342 addition and measured every 60 sec for 120 mins by fluorescence assay. In kind it is cell-based, MDCK-II. The method in brief: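 MDCK II cells transfected with human ABCG2 cDNA C-terminally fused to GFP. Hoechst 33342 added at 1 µM final. Fluorescence (ex 355, em 460 nm) read every 60 s for 120 min. Steady-state means vs log concentration fitted by 3- or 4-parameter logistic to give IC50.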

The target in data set [6] is Multidrug resistance-associated protein 1 (Homo sapiens, UniProt P33527). Nature of the data set: Inhibition of human ABCC1-mediated multidrug resistance in MDCK2 cells assessed as potentiation of doxorubicin-induced cytotoxicity by measuring half maximal reversal concentration after 72 hrs by MTT assay. In kind it is cell-based. The following applies: mdck-ii. In general terms: Formazan colour is commonly taken as a measure of viable cells.
Sequence of Multidrug resistance-associated protein 1 (P33527 whole entry): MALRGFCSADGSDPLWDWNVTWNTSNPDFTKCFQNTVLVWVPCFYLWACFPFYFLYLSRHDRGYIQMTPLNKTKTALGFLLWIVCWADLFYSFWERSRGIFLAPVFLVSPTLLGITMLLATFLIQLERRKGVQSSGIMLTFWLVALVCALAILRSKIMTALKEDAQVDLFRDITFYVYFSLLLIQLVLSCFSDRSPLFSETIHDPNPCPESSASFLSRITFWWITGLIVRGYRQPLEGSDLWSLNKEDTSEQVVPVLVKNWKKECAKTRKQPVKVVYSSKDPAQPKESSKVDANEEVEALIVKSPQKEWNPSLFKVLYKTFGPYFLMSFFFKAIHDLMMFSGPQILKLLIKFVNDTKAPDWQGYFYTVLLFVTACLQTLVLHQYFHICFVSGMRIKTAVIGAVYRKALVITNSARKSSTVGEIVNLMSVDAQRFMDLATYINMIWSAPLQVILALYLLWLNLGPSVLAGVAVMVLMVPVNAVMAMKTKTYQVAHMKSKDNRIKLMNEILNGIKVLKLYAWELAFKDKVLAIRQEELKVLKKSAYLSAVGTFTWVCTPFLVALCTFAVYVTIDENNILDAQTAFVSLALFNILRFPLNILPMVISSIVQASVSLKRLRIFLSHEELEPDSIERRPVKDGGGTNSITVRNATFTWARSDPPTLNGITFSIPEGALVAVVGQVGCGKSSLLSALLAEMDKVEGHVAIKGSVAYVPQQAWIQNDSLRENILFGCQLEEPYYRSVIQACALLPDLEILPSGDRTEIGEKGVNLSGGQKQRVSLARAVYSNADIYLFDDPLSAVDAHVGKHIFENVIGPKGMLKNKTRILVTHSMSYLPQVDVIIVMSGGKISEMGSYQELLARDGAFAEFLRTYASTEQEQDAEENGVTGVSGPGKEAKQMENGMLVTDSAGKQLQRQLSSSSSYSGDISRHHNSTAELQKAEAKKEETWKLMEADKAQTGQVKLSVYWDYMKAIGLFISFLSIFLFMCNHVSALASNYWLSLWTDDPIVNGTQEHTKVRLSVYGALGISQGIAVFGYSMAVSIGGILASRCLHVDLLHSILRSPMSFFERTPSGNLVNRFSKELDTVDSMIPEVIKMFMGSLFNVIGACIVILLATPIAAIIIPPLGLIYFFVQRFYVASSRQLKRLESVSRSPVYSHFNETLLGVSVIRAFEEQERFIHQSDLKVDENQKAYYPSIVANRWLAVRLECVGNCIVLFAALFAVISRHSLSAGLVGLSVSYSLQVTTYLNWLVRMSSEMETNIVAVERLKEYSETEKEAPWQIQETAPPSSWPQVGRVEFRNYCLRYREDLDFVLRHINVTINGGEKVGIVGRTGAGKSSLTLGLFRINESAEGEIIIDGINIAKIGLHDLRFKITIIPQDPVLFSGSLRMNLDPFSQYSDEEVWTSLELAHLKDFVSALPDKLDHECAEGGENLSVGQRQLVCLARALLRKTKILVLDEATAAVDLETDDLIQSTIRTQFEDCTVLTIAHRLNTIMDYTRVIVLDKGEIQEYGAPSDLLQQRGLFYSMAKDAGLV

For data set [7], the system named is ABCG2. Nature of the data set: Therapeutic ratio of GI50 for Growth inhibition of MDCK2 cells over expressing human ABCG2 to IC50 for inhibition of human ABCG2 expressed in MDCK2 cells co-expressing GFP preincubated for 15 mins followed by pheophorbideA addition and measured after 2 hrs by flow cytometric analysis. The format is toxicity, cell-based. The settings on record: dog, MDCK2 cells overexpressing human ABCG2, probe pheophorbide A; read-out: TI.

The nature of data set [8]: Growth inhibition of MDCK2 cells over expressing human ABCG2 after 72 hrs by MTT assay. In kind it is ADME, cell-based, Canis lupus familiaris, MDCK-II. The following applies: dog, MDCK2 cells overexpressing human ABCG2. The method in brief: (§2)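 MTT viability assay. Compound dilutions in culture medium (3.2 to 1000 µM as prepared). About 2,000 cells per well, 72 h at 37 °C, 5% CO2. Culture medium set as 100% and 10% DMSO as 0% viability. MTT added for 1 h, formazan dissolved in DMSO, absorbance read at 570 nm with 690 nm background. GI50 from nonlinear regression of absorbance vs log concentration; at least three independent experiments, duplicates, mean ± SEM.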

Data set [9] concerns the target T3, Broad substrate specificity ATP-binding cassette transporter ABCG2. Briefly: Inhibition of human ABCG2 expressed in MDCK2 cells co-expressing GFP preincubated for 15 mins followed by pheophorbideA addition and measured after 2 hrs by flow cytometric analysis. The format is cell-based, MDCK-II. The method in brief:
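Pheophorbide A added to 0.5 µM final and incubated 2 h. Read by flow cytometry (ex 488, em 695/50 nm); GFP expression checked at 525/30 nm. IC50 from 3- or 4-parameter logistic fit.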

The subject of data set [10] is MDCK-II. Briefly: Cytotoxicity against MDCK2 cells over expressing human ABCG2 at 10 uM assessed as reduction in cell viability after 72 hrs by MTT assay. The following applies: dog. The format is ADME, cell-based, Canis lupus familiaris. The method in brief: as §1
Data set [11] has as its target T2, ABCG2. Briefly: Inhibition of human ABCG2 expressed in MDCK2 cells co-expressing GFP preincubated for 30 mins followed by Hoechst 33342 addition and measured every 60 sec for 120 mins by fluorescence assay relative to control. In kind it is cell-based, MDCK-II. The following applies: probe Hoechst 33342, read-out: Imax. The method in brief:
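MDCK II cells transfected with human ABCG2 cDNA C-terminally fused to GFP. Steady-state means vs log concentration fitted by 3- or 4-parameter logistic to give IC50.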

Data set [12] in a line: Growth inhibition of MDCK2 cells after 72 hrs by MTT assay. The format is cell-based, Canis lupus familiaris, MDCK-II. The following applies: dog. The method in brief:
as §2

The target of data set [13] is T1, ATP-dependent translocase ABCB1. Briefly: Inhibition of human ABCB1 expressed in A2780/ADR cells preincubated for 30 mins followed by calcein AM addition and measured every 60 secs for 60 mins by fluorescence assay. In kind it is cell-based. The method in brief: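 ABCB1 in A2780/ADR cells (kept resistant by one passage in 1 µM doxorubicin every 10 passages). 30,000 cells per well in Krebs-HEPES buffer, preincubated 30 min at 37 °C with inhibitor. Calcein AM added from a 3.125 µM solution. Fluorescence (ex 485, em 520 nm) read every 60 s for 60 min. Initial linear slopes vs log concentration fitted to give IC50.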

Data set [14] has as its target T3, Broad substrate specificity ATP-binding cassette transporter ABCG2. Nature of the data set: Inhibition of human ABCG2-mediated multidrug resistance in MDCK2 cells assessed as potentiation of SN-38-induced cytotoxicity by measuring time need to achieve half maximal cell death at 10 to 50 nM measured up to 7 days by MTT assay. In kind it is cell-based. The settings on record: mdck-ii, 168 h, dose 10-50 nM, time <=7 day. The method in brief: (§3)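 Time-dependent reversal in ABCG2-GFP MDCK II cells: SN-38 at 0.5 µM with modulator at 0, 10, 25 or 50 nM. Seeding density decreased with assay day (10,000 cells for day 1 down to 200 for day 7). MTT viability read daily for 7 days. Results normalised to medium-only cells or to SN-38 alone. Curve inflection points plotted vs modulator concentration to derive tmax, tmin, ctmin and c½tmax. Triplicates, at least three experiments; multiple t-test.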

The target is the same in data set [15]. Nature of the data set: Inhibition of human ABCG2-mediated multidrug resistance in MDCK2 cells assessed as potentiation of SN-38-induced cytotoxicity at 10 to 50 nM after 5 days by MTT assay. The following applies: mdck-ii, 120 h, dose 10-50 nM, time 5 day. In kind it is cell-based.
A short description of data set [16]: Down regulation of ABCG2 in MDCK2 cells at 10 nM after 7 days by Western blot analysis. The format is functional, Canis lupus familiaris, MDCK-II. The settings on record: time 7 day. The method in brief:
(§4)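 ABCG2-GFP MDCK II cells seeded in T25 flasks (86,000 for 4 days, 17,200 for 7 days). Exposed to modulator (10 nM) and/or SN-38 (0.5 µM) for 4 or 7 days. 15 µg protein run on stain-free 10% SDS-PAGE and transferred to PVDF. Probed with BXP-21 (1:200, overnight, 4 °C) and HRP secondary, ECL detection. Bands normalised to total protein and to the untreated control; one-sample t-test.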
(In general: In western blotting, separated proteins are transferred to a membrane and probed.)

A short description of data set [17]: Down regulation of ABCG2 in MDCK2 cells at 10 nM after 4 days by Western blot analysis. The format is functional, Canis lupus familiaris, MDCK-II. The settings on record: time 4 day. The method in brief: as §4
The target of data set [18] is T3, Broad substrate specificity ATP-binding cassette transporter ABCG2. Nature of the data set: Inhibition of human ABCG2-mediated multidrug resistance in MDCK2 cells assessed as potentiation of SN-38-induced cytotoxicity by measuring half-maximal cell death acceleration at 10 to 50 nM measured at 5.75 days by MTT assay. The following applies: dose 10-50 nM, time 5.7 day; read-out: Activity. In kind it is cell-based, MDCK-II. The method in brief:
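MDCK II cells transfected with human ABCG2–GFP were exposed to SN-38 at 0.5 µM final, alone or with modulator at 0, 10, 25 or 50 nM. Cells were seeded at 10,000 down to 200 per well according to read-out day and kept at 37 °C, 5% CO2. MTT viability was read daily for 7 days. Inflection points of the viability–time curves were regressed against modulator concentration. At least 3 independent experiments, triplicates.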

For data set [19] the target is unchanged. Nature of the data set: Inhibition of human ABCG2-mediated multidrug resistance in MDCK2 cells assessed as potentiation of SN-38-induced cytotoxicity at 10 to 50 nM measured up to 7 days by MTT assay. The format is cell-based. The following applies: mdck-ii, 168 h, dose 10-50 nM, time <=7 day. The method in brief:
as §3

Data set [20] has the same target. Nature of the data set: Inhibition of human ABCG2-mediated multidrug resistance in MDCK2 cells assessed as potentiation of SN-38-induced cytotoxicity at 10 nM after 7 days by MTT assay relative to SN-38 alone. In kind it is cell-based. The following applies: mdck-ii, 168 h, 0.01 µM, time 7 day. The method in brief:
as §3

A short description of data set [21]: Effect on total ABCG2 in MDCK2 cells at 10 nM after 4 to 7 days in presence of SN-38 by Western blot analysis. The format is ADME, cell-based, Canis lupus familiaris. The settings on record: dog, mdck-ii, 0.01 µM, time 4-7 day. The method in brief:
as §4

T1 sequence (P08183 whole entry): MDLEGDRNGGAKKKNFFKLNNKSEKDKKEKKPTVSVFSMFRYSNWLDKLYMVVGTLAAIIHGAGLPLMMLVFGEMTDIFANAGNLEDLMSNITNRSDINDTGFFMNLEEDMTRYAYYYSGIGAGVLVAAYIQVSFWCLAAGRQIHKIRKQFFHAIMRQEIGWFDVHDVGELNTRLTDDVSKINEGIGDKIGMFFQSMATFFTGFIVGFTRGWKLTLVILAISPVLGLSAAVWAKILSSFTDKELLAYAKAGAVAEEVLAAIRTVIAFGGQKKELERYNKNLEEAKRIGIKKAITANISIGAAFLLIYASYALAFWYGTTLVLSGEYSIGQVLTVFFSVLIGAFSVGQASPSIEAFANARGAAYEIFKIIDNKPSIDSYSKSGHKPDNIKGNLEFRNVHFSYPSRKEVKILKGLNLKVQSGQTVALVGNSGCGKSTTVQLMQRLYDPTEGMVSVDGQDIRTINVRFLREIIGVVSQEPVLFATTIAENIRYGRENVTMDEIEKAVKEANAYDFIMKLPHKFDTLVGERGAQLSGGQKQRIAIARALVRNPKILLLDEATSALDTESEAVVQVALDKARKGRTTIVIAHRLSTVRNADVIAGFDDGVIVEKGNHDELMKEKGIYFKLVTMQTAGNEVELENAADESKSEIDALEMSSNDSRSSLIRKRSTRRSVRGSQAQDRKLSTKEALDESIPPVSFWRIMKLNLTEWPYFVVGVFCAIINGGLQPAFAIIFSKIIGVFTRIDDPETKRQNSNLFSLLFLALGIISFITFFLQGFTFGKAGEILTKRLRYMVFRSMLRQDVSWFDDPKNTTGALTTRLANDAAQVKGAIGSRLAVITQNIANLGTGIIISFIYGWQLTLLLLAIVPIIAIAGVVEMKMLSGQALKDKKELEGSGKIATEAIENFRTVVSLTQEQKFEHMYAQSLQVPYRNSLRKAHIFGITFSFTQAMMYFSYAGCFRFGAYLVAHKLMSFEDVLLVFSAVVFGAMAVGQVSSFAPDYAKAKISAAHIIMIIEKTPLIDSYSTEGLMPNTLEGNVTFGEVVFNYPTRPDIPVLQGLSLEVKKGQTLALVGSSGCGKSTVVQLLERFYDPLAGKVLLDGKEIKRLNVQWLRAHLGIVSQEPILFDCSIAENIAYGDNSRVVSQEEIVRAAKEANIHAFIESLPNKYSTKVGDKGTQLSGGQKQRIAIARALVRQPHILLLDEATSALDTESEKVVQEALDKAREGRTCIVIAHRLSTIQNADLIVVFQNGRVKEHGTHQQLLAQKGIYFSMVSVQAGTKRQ

The term IC50 denotes the concentration at which inhibition is half-maximal. Usually GI50 stands for the concentration giving 50% growth inhibition. A low value points to greater sensitivity of the cells. Take `COc1ccc(Nc2cc(C)nc(-c3ccccc3)n2)cc1C(F)(F)F`: the Activity result in [1] and in [10] was “Toxic” each time. Also, the selectivity ratio in data set [2] was found to be 14. The “inhibition (INH)” value in [3] and in data set [6] was “Not Active” throughout. Further, the Emax at 2 h in data set [4] was found to be 83%; in data set [11], 100%. For the same compound, the IC50 in data set [5] was 0.598 µM; in [9], 0.544 µM; in data set [13], 7.3 µM. Moreover, in [7], the selectivity ratio at 2 h came to 15. The GI50 at 72 h in [8] worked out at 8.4 µM; in data set [12] it was 10.1 µM.

Take `Cc1cc(Nc2cccc(Cl)c2)nc(-c2ccccc2)n1`: the Activity entry in data set [1] and in data set [10] was “Non-Toxic” each time. Further, the “inhibition (INH)” value in data set [3] and in [6] was “Not Active” in each case. Also, the Emax at 2 h in data set [4] and in [11] was 100% each time. For the same compound, the IC50 is 0.811 µM in data set [5], 1 µM in [9] and 5.92 µM in data set [13].

Regarding `Cc1cc(Nc2ccc(C#N)c(C)c2)nc(-c2ccccc2)n1`, the Tmin in data set [14] is 4.25 days. Further, the Activity entry in data set [1] is given as “Non-Toxic”; in data set [16] it was 24%; in data set [17], 36%; in [10], “Non-Toxic”; in [21], “Non-Toxic”. The “inhibition (INH)” value in [15] and in data set [19] was “Active” throughout. For the same compound, the selectivity ratio in [2] was 167. Besides, the Emax at 2 h was 76% in [4] and 106% in [11]. In addition, the results for the IC50 in data set [5] and in [9] were 0.0935 µM and 0.175 µM, respectively. In data set [7], the selectivity ratio at 2 h was found to be 90. Besides, the GI50 at 72 h in data set [8] and in data set [12] was 15.7 µM in each case. Also, the EC50 in [18] is 0.0173 µM. In addition, the “fold change (FC)” value in data set [20] came out at 2.
